Measurements reported in PMC4101349 (Translational Oncology, 2014).

Assays:
PC9/gef B4 cells [1] = test: Alamar Blue cytotoxicity assay, PC9/gef B4; assay type: cell-based; conditions: Homo sapiens, 72 h, read-out: IC50 (50% inhibition of cell growth)
How it was run: (§1)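 Cells were seeded at 3000 per well and incubated overnight at 37°C. They were then exposed for 72 h to a range of test compound concentrations, alone or combined with a PI3K inhibitor. Alamar Blue was added for 6 h and absorbance read at 570 and 600 nm. IC50 was derived by the median-effect principle, as mean ± SD of three independent experiments. A549 was kept in DMEM; other lines in RPMI 1640 with 10% FBS, at 37°C and 5% CO2.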

[2] = tested on: DNA repair proteins (Mre11, Nbs1, pNbs1, Rad50, Rad51, FANCD2); test: Western blot of DNA repair proteins in lung cancer cells; assay type: cell-based, human; conditions: LY294002 40 μM with 20 μM BO-1509, 24 hours; H460, A549, PC9, PC9/gef B4
How it was run: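 H460, A549, PC9 and PC9/gef B4 cells were treated for 24 h with 10-80 μM test compound. Alternatively, they received 20 μM test compound and/or 40 μM PI3K inhibitor for 24 h. Lysates in electrophoresis sample buffer were run on SDS-PAGE and transferred to PVDF. Membranes took primary antibodies overnight at 4°C and HRP secondary antibody for 1 h at room temperature. Detection was by chemiluminescence, with β-actin as loading control.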

A549 cells = test: Alamar Blue cytotoxicity assay, A549; assay type: cell-based; conditions: Homo sapiens, A549, 72 h, read-out: IC50 (50% inhibition of cell growth)
How it was run: as §1

PC9 cells = test: Alamar Blue cytotoxicity assay, PC9; assay type: cell-based; conditions: Homo sapiens, PC-9, 72 h, read-out: IC50 (50% inhibition of cell growth)
How it was run: as §1

[3] = tested on: H460, A549, PC9, or PC9/gef B4 cells; test: Mouse xenograft models, suppression of tumor growth; assay type: in vivo, BALB/c nude mice; conditions: H460, A549, PC9, PC9/gef B4 xenografts; BO-1509 5 mg/kg i.v. every other day times five; LY294002 40 mg/kg i.p. daily
H460 cells [4] = test: H460 xenograft: histopathology of tumor; assay type: in vivo, BALB/c nude mice; conditions: H460-xenografted mice; 29th day; histopathologic examination
How it was run: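 Nude mice were inoculated s.c. in the flank with H460 cells (approximately 3 × 10^6 to 5 × 10^6 in 100 μl PBS). Dosing began at about 100 mm3: test compound 5 mg/kg i.v. every other day ×5, PI3K inhibitor 40 mg/kg i.p. daily, or both. Tumors were taken 24 h after the final treatment for cleaved caspase-3 immunohistochemistry. Lungs were taken 29 days after transplantation for H&E histology.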

[5] = Blood enzymes / biochemical parameters in treated mice; assay type: in vivo; conditions: 10th day; BALB/c nude mice; mean ± SD
How it was run: (§2)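 Male BALB/c nude mice, six weeks old, received vehicle, test compound, PI3K inhibitor, or both. The test compound was given at 5 mg/kg i.v. on days 0, 2, 4, 6 and 8; the inhibitor at 40 mg/kg i.p. daily. Vehicle was 0.9% saline with 8% DMSO, 6% Tween-80 and 16% cremophor. Hematological and serum biochemical parameters were measured 1 day after the last i.v. injection.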

[6] = Complete blood profile in treated mice; assay type: in vivo, BALB/c nude mice; conditions: 10th day
How it was run: as §2

PC9/gef B4 cells [7] = test: Mouse xenograft model, PC9/gef B4; assay type: in vivo, BALB/c nude mice; conditions: PC9/gef B4-xenografted mice; LY294002 40 mg/kg i.p. daily
How it was run: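 PC9/gef B4 cells were implanted s.c. in the flank of male BALB/c nude mice, six weeks old. At about 70 mm3, mice were randomized into four groups: vehicle, test compound 5 mg/kg i.v. every other day ×5, PI3K inhibitor by daily i.p. injection, or the combination. Vehicle was saline with 8% DMSO, 6% Tween-80 and 16% cremophor. Caliper tumor volume was calculated as (length × width²)/2.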

H460 cells [8] = test: Alamar Blue cytotoxicity assay, H460; assay type: cell-based; conditions: Homo sapiens, NCI-H460, 72 h, read-out: IC50 (50% inhibition of cell growth)
How it was run: as §1

O=c1cc(N2CCOCC2)oc2c(-c3ccccc3)cccc12 [LY294002, 2-(4-morpholinyl)-8-phenyl-4H-1-benzopyran-4-one]
IC50 (PC9/gef B4 cells [1]): 31.3 ± 3.8 µM | BO-1509-induced increase in pNbs1 and Rad51 [2]: suppressed | IC50 (A549 cells): 28.4 ± 4.3 µM | IC50 (PC9 cells): 56.9 ± 1.1 µM | suppression of the tumor burden [3]: limited | metastasis in the lungs (H460 cells [4]): 80% | AST [5]: 75.6 ± 17.8 U/l | Alanine aminotransferase [5]: 31.6 ± 2.5 U/l | Blood urea nitrogen [5]: 25.0 ± 5.8 mg/dL | Glucose (GLU-P) [5]: 172 ± 23 mg/dL | LDH [5]: 463 ± 117 U/l | Basophils ([6]; BALB/c nude mice, mean ± SD): 0.07 ± 0.00 10^3/μl | Eosinophils ([6]; BALB/c nude mice, mean ± SD): 0.06 ± 0.01 10^3/μl | Hematocrit ([6]; BALB/c nude mice, mean ± SD): 54.1 ± 0.70% | Hemoglobin ([6]; BALB/c nude mice, mean ± SD): 16.25 ± 0.10 g/dL | Lymphocytes ([6]; BALB/c nude mice, mean ± SD): 0.81 ± 0.10 10^3/μl | Mean cell hemoglobin ([6]; BALB/c nude mice, mean ± SD): 15.40 ± 0.09 pg | Mean cell volume ([6]; BALB/c nude mice, mean ± SD): 51.5 ± 0.30 fL | Mean corpuscular hemoglobin concentration ([6]; BALB/c nude mice, mean ± SD): 29.90 ± 0.30 g/dL | Monocytes ([6]; BALB/c nude mice, mean ± SD): 0.15 ± 0.05 10^3/μl | Neutrophils ([6]; BALB/c nude mice, mean ± SD): 1.27 ± 0.10 10^3/μl | Platelets ([6]; BALB/c nude mice, mean ± SD): 783 ± 86 10^3/μl | RBC distribution width ([6]; BALB/c nude mice, mean ± SD): 20.90 ± 1.00% | RBCs ([6]; BALB/c nude mice, mean ± SD): 10.53 ± 0.10 10^6/μl | WBCs ([6]; BALB/c nude mice, mean ± SD): 2.37 ± 0.20 10^3/μl | decrease of RBC count and hemoglobin concentration ([6]; treated mice versus control): minimal changes | suppression of the tumor burden (PC9/gef B4 cells [7]): ~40% | IC50 (H460 cells [8]): 111 ± 15.1 µM
